Source: ChEMBL document CHEMBL1126800, “Preparation of substituted N-phenyl-4-aryl-2-pyrimidinamines as mediator release inhibitors” (J Med Chem, 1993)
pIC50: −log10 of the molar value.

Organism: Homo sapiens
Assay: In vitro inhibition of histamine release from human basophils
Type: functional, organism-based
Summary of the method: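 Human basophils separated from leukocytes were incubated with test compound, then challenged with anti-IgE or antigen (Lichtenstein method). Histamine release was measured against controls and blanks. IC50 is the concentration lowering histamine release by 50%.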

Compound | pIC50 (Homo sapiens) | pIC50
c1ccc(-c2nccc(-c3ccncc3)n2)cc1 | 4.86 | –
Nc1ccc(Nc2nccc(-c3ccccn3)n2)cc1 | 5.82 | –
Nc1cccc(Nc2nccc(-c3cccnc3)n2)c1 | 6.30 | –
Nc1ccc(Nc2nccc(-c3ccncc3)n2)cc1 [listing 1 of 2 here] | 5.54 | –
FC(F)(F)c1cccc(Nc2nccc(-c3cccnc3)n2)c1 [listing 1 of 2 here] | – | 6.15
c1cc(Nc2nccc(-c3ccncc3)n2)cc(-n2ccnc2)c1 [listing 1 of 2 here] | – | 5.41
c1ccc(-c2ccnc(Nc3cccc(-n4ccnc4)c3)n2)nc1 | – | 6.70
FC(F)(F)c1cccc(Nc2nccc(-c3cccnc3)n2)c1 [listing 2 of 2 here] | – | 5.68
FC(F)(F)c1cccc(Nc2nccc(-c3ccccn3)n2)c1 [listing 1 of 2 here] | – | 6.40
c1ccc(Nc2nccc(-c3cccnc3)n2)cc1 | – | 5.89
c1cncc(-c2ccnc(Nc3cccc(-n4ccnc4)c3)n2)c1 | 6.70 | –
Clc1cccc(Nc2nccc(-c3cccnc3)n2)c1 | 5.82 | –
CCOC(=O)c1ccc(Nc2nccc(-c3cccnc3)n2)cc1 | 4.91 | –
NS(=O)(=O)c1cccc(Nc2nccc(-c3ccccn3)n2)c1 | 6.30 | –
Cc1cc(-c2ccco2)nc(Nc2ccccc2)n1 | 4.75 | –
Cc1cc(-c2ccccn2)nc(Nc2ccccc2)n1 | 4.57 | –
c1cc(Nc2nccc(-c3ccncc3)n2)cc(-n2ccnc2)c1 [listing 2 of 2 here] | – | 6.22
CC(=O)N(C)c1ccc(Nc2nccc(-c3ccncc3)n2)cc1 | 6.30 | –
Cc1ccsc1-c1ccnc(Nc2ccc(N(C)C)cc2)n1 | 5.74 | –
FC(F)(F)c1cccc(Nc2nccc(-c3ccccn3)n2)c1 [listing 2 of 2 here] | – | 5.54
CCc1ccc(Nc2nccc(-c3ccccn3)n2)cc1 | 5.68 | –
Fc1cccc(F)c1Nc1nccc(-c2cccnc2)n1 | 4.68 | –
c1ccc(Nc2nccc(-c3ccco3)n2)cc1 | 4.49 | –
Cc1cccc(Nc2nccc(-c3cc(C)oc3C)n2)c1 | 4.55 | –
Cc1cc(C)cc(Nc2nc(C)cc(-c3ccco3)n2)c1 | < 4.62 | –
COc1ccc(Nc2nccc(-c3ccsc3)n2)cc1 | 4.81 | –

Compound | pIC50 (Homo sapiens) | pIC50
COc1ccc(Nc2nccc(-c3ccccn3)n2)cc1 | 5.08 | –
Cc1cccc(Nc2nccc(-c3ccco3)n2)c1 | 5.68 | –
Cc1cccc(Nc2nccc(-c3cccnc3)n2)c1 | 5.82 | –
Oc1ccccc1Nc1nccc(-c2cccnc2)n1 | 4.63 | –
CCN(CC)CCSc1ccc(Nc2nccc(-c3ccncc3)n2)cc1 | 6.00 | –
CCc1cccc(Nc2nccc(-c3ccncc3)n2)c1 | 4.97 | –
c1cc(Nc2nccc(-c3cccs3)n2)cc(-n2ccnc2)c1 | 6.52 | –
Nc1cccc(Nc2nccc(-c3ccccn3)n2)c1 | 6.52 | –
Fc1ccc(Nc2nccc(-c3ccncc3)n2)cc1 | 5.72 | –
CCN(CC)CCCOc1ccc(Nc2nccc(-c3ccncc3)n2)cc1 | 5.89 | –
Oc1ccc(Nc2nccc(-c3cccnc3)n2)cc1 | 5.29 | –
c1ccc(Nc2nccc(-c3cccs3)n2)cc1 | 4.50 | –
CC(C)(C)c1ccc(Nc2nccc(-c3cccnc3)n2)cc1 | 6.22 | –
COc1ccc(Nc2nccc(-c3ccncc3)n2)cc1 | 5.38 | –
CC(=O)Nc1ccc(Nc2nccc(-c3ccncc3)n2)cc1 | 5.28 | –
c1cc(Nc2nccc(-c3ccncc3)n2)cc(OCCn2ccnc2)c1 | 6.70 | –
CC1CCN(c2ccc(Nc3nccc(-c4cccs4)n3)cc2)CC1 | 6.40 | –
CN(C)c1cccc(Nc2nccc(-c3ccncc3)n2)c1 | 5.43 | –
CCOC(=O)C(=O)N(c1ccccc1)c1nccc(-c2ccncc2)n1 | 5.66 | –
Cc1cn(-c2ccc(Nc3nccc(-c4ccncc4)n3)cc2)cn1 | < 5.52 | –
Cc1cccc(Nc2nccc(-c3c[nH]c4ccccc34)n2)c1 | 5.66 | –
CNc1ccc(Nc2nccc(-c3cccnc3)n2)cc1 | 5.68 | –
CCc1ccc(Nc2nccc(-c3ccnc4ccccc34)n2)cc1 | 5.40 | –
CCN(CC)CCOc1ccc(Nc2nccc(-c3ccccn3)n2)cc1 | < 5.52 | –
COc1cccc(Nc2nccc(-c3cc(C)oc3C)n2)c1 | 5.24 | –
c1coc(-c2ccnc(Nc3ccc(-n4ccnc4)cc3)n2)c1 | 5.66 | –

Compound | pIC50 (Homo sapiens) | pIC50
NS(=O)(=O)c1ccc(Nc2nccc(-c3ccncc3)n2)cc1 | 5.29 | –
NS(=O)(=O)c1ccc(Nc2nccc(-c3cccnc3)n2)cc1 | 6.70 | –
CN(C)c1ccc(Nc2nccc(-c3cccnc3)n2)cc1 | 5.55 | –
CN(C)c1cccc(Nc2nccc(-c3cccs3)n2)c1 | 5.62 | –
CCN(CC)c1ccc(Nc2nccc(-c3ccc(C)o3)n2)cc1 | 4.55 | –
Nc1cccc(Nc2nccc(-c3ccncc3)n2)c1 | 6.00 | –
CC(C)N(CCOc1ccc(Nc2nccc(-c3cccnc3)n2)cc1)C(C)C | 5.34 | –
CN(C)c1cccc(Nc2nccc(-c3cccnc3)n2)c1 | 5.74 | –
CCN(CC)CCOc1cccc(Nc2nccc(-c3ccncc3)n2)c1 | 6.22 | –
Cc1cc(-c2ccccn2)nc(Nc2ccc(N(C)C)cc2)n1 | 4.50 | –
COc1ccc(Nc2nccc(-c3cc[n+](C)cc3)n2)cc1 | 4.48 | –
CCN(CC)CCOc1ccc(Nc2nccc(-c3cccnc3)n2)cc1 | 6.70 | –
c1ccc(-c2ccnc(Nc3cccc(OCCn4ccnc4)c3)n2)nc1 | 6.40 | –
COc1cccc(Nc2nccc(-c3ccco3)n2)c1 | 6.40 | –
CCOC(=O)c1cccc(Nc2nccc(-c3ccccn3)n2)c1 | 5.52 | –
c1ccc(-c2ccnc(Nc3ccc(-n4ccnc4)cc3)n2)nc1 | 5.85 | –
CN(C)c1ccc(Nc2nccc(-c3cccs3)n2)cc1 | 6.05 | –
CN(C)c1ccccc1Nc1nccc(-c2ccncc2)n1 | 4.44 | –
CC(=O)Nc1cccc(Nc2nccc(-c3ccccn3)n2)c1 | 6.52 | –
Nc1ccc(Nc2nccc(-c3ccncc3)n2)cc1 [listing 2 of 2 here] | – | 5.62
CC1CCN(C(=O)COc2ccc(Nc3nccc(-c4ccncc4)n3)cc2)CC1 | 6.52 | –
CC1CCN(c2ccc(Nc3nccc(-c4ccco4)n3)cc2)CC1 | 5.74 | –
CCN(CC)c1ccc(Nc2nccc(-c3ccco3)n2)cc1 | 5.06 | –
COc1ccc(N(C)c2nccc(-c3ccncc3)n2)cc1 | < 4.62 | –
c1cc(Nc2nccc(-c3ccco3)n2)cc(OCCn2ccnc2)c1 | 6.70 | –
Fc1cccc(Nc2nccc(-c3ccncc3)n2)c1 | 6.15 | –

Compound | pIC50 (Homo sapiens) | pIC50
CC1CCN(c2ccc(Nc3nccc(-c4ccccn4)n3)cc2)CC1 | 5.72 | –
CCOC(=O)c1cccc(Nc2nccc(-c3cccnc3)n2)c1 | 4.98 | –
CC(=O)c1ccc(Nc2nccc(-c3cccnc3)n2)cc1 | 6.10 | –
COc1ccccc1Nc1nccc(-c2cccnc2)n1 | 5.01 | –
NS(=O)(=O)c1cccc(Nc2nccc(-c3cccnc3)n2)c1 | 6.70 | –
COc1cccc(Nc2nccc(-c3ccsc3)n2)c1 | 5.74 | –
CC(=O)Nc1cccc(Nc2nccc(-c3ccncc3)n2)c1 | 5.57 | –
CC1CCN(c2cccc(Nc3nccc(-c4ccco4)n3)c2)CC1 | 5.30 | –
c1cc(Nc2nccc(-c3ccco3)n2)cc(-n2ccnc2)c1 | 6.10 | –
CC1CCN(c2ccc(Nc3nccc(-c4ccncc4)n3)cc2)CC1 | 6.22 | –
Cc1cc(C)cc(Nc2ncc(C)c(-c3cccnc3)n2)c1 | < 4.62 | –
CCN(CC)CCOc1cccc(Nc2nccc(-c3cccnc3)n2)c1 | 5.54 | –
CC(=O)Nc1cccc(Nc2nccc(-c3cccnc3)n2)c1 | 5.44 | –
Cc1cc(-c2ccnc(Nc3ccccc3)n2)c(C)o1 | 5.70 | –
Cc1cc(C)cc(Nc2nc(C)cc(-c3ccccn3)n2)c1 | < 4.62 | –
Cc1cccc(Nc2nccc(-c3ccncc3)n2)c1 | 5.06 | –
CN(C)CCCOc1ccc(Nc2nccc(-c3cccnc3)n2)cc1 | 6.22 | –
CCN(CC)CCOc1cccc(Nc2nccc(-c3ccco3)n2)c1 | 5.85 | –
Cc1cc(C)cc(Nc2nccc(-c3cccnc3)n2)c1 | 6.10 | –
CCc1ccc(Nc2nccc(-c3ccncc3)n2)cc1 | 5.11 | –
CC(=O)N(C)c1ccc(Nc2nccc(-c3ccccn3)n2)cc1 | 5.74 | –
Cc1cccc(Nc2nccc(-c3ccc[nH]3)n2)c1 | 5.07 | –
Cc1cc(C)cc(Nc2nccc(-c3ccccn3)n2)c1 | 7.00 | –
Cc1cc(C)cc(Nc2nccc(-c3cc(C)oc3C)n2)c1 | 5.39 | –
CCN(CC)c1ccc(Nc2nccc(-c3cc(C)oc3C)n2)cc1 | < 4.62 | –
CN(C)c1cccc(Nc2nccc(-c3ccccn3)n2)c1 | 6.40 | –

Compound | pIC50 (Homo sapiens) | pIC50
c1cc(-c2ccnc(Nc3ccc(-n4ccnc4)cc3)n2)ccn1 | 5.12 | –
COc1cccc(Nc2nccc(-c3ccc(C)s3)n2)c1 | 5.64 | –
NS(=O)(=O)c1ccc(Nc2nccc(-c3ccccn3)n2)cc1 | 5.34 | –
CN(C)CCOc1ccc(Nc2nccc(-c3cccnc3)n2)cc1 | 6.15 | –
CC1CCN(c2cccc(Nc3nccc(-c4cccnc4)n3)c2)CC1 | 5.92 | –
COc1cccc(Nc2nccc(-c3ccncc3)n2)c1 | 6.40 | –
CCc1ccc(Nc2nccc(-c3cc(C)oc3C)n2)cc1 | 4.72 | –
c1ccc(Nc2nccc(-c3c[nH]c4ccccc34)n2)cc1 | 5.52 | –
COc1cccc(Nc2nccc(-c3ccccn3)n2)c1 | 6.70 | –
Cc1ccc(-c2ccnc(Nc3cccc(N(C)C)c3)n2)s1 | 5.24 | –
COc1cccc(Nc2nccc(-c3cccs3)n2)c1 | 6.05 | –
Cc1cccc(Nc2nccc(-c3ccc(C)o3)n2)c1 | 5.70 | –
CC(=O)Nc1ccc(Nc2nccc(-c3cccnc3)n2)cc1 | 5.44 | –
CN(C)c1ccc(Nc2nccc(-c3ccco3)n2)cc1 | 5.72 | –
Cc1cccc(Nc2nccc(-c3ccsc3)n2)c1 | 5.42 | –
CNc1ccc(Nc2nccc(-c3ccccn3)n2)cc1 | 5.85 | –
Cc1cc(-c2ccncc2)nc(Nc2ccc(N(C)C)cc2)n1 | < 4.62 | –
Cc1cc(C)cc(Nc2nccc(-c3cccs3)n2)c1 | 5.37 | –
CCc1cccc(Nc2nccc(-c3ccco3)n2)c1 | 5.01 | –
c1cncc(-c2ccnc(Nc3ccc(-n4ccnc4)cc3)n2)c1 | 5.89 | –
COc1ccc(N(C)c2nccc(-c3cccnc3)n2)cc1 | < 4.62 | –
COc1ccc(Nc2nccc(-c3cccs3)n2)cc1 | 5.41 | –
Cc1ccccc1Nc1nccc(-c2ccncc2)n1 | 5.41 | –
CN(c1ccccc1)c1nccc(-c2ccncc2)n1 | < 4.62 | –
Oc1ccc(Nc2nccc(-c3ccncc3)n2)cc1 | 5.48 | –
NS(=O)(=O)c1cccc(Nc2nccc(-c3ccncc3)n2)c1 | 6.30 | –
